From publication PMC6916429 (ACS infectious diseases, 2019)
Where “and” joins values, the source holds several entries; their conditions need not be identical. Equal values may be shown once.

T1: S. aureus ClpP (caseinolytic protease) (S. aureus NCTC 8325), Q2G036
T1 chain: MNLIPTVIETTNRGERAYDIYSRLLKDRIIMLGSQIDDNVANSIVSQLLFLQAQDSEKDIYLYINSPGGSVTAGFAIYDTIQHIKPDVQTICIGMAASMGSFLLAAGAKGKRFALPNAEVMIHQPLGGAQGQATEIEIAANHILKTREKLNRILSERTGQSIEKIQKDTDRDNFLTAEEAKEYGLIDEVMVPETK


Tests used:
[1] = tested on: S. aureus biofilms (UAMS-1); assay: Biofilm killing assay; assay type: cell-based; settings: 10 times the MIC, 24 hours, compared with the control
Procedure, shortened: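 Overnight stationary UAMS-1 culture diluted 1:20 in BHI broth and grown 24 h at 37 °C in tissue-culture-treated 96-well plates. Wells PBS-washed twice, then exposed to test compound in fresh medium for 24 h. Washed again, biofilms disrupted by sonication in PBS, serially diluted, and spotted on BHI agar overnight at 37 °C for cfu counts. One-way ANOVA with Dunnett's test.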

[2] = molecular target: T1, S. aureus ClpP (caseinolytic protease) …; assay: AUC; settings: remark: other sources report otherwise
[3] = molecular target: T1, S. aureus ClpP (caseinolytic protease) …; assay: crystal structure; settings: remark: other sources report otherwise

Molecule	reduction in growth of mature S. aureus biofilms [1]	stoichiometry N [2]	stoichiometry N [3]
CO[C@H]1/C=C/O[C@@]2(C)Oc3c(C)c(O)c4c(O)c(c(/C=N/N5CCN(C)CC5)c(O)c4c3C2=O)NC(=O)/C(C)=C\C=C\[C@H](C)[C@H](O)[C@@H](C)[C@@H](O)[C@@H](C)[C@H](OC(C)=O)[C@@H]1C [rifampin]	limited reduction	–	–
S. aureus ClpP (caseinolytic protease), Q2G036 1-195 (enzyme) MNLIPTVIETTNRGERAYDIYSRLLKDRIIMLGSQIDDNVANSIVSQLLFLQAQDSEKDIYLYINSPGGSVTAGFAIYDTIQHIKPDVQTICIGMAASMGSFLLAAGAKGKRFALPNAEVMIHQPLGGAQGQATEIEIAANHILKTREKLNRILSERTGQSIEKIQKDTDRDNFLTAEEAKEYGLIDEVMVPETK	–	14 and 7	14
